Measured values published in ChEMBL document CHEMBL4368872, “Synthesis and anticonvulsant activity of phenoxyacetyl derivatives of amines, including aminoalkanols and amino acids” (Medchemcomm, 2018).
Activity calls are given as the source filed them. The calls are words filed in the database; no cut-off is given here.

What was measured:
Mus musculus [1] = test: Anticonvulsant activity in CF-1 mouse model of maximal electroshock-induced seizure assessed as suppression of tonic hind limb extension at 30 mg/kg, ip measured at 0.5 hrs post dose; type: functional, organism-based
Outline: (§1)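 Mice dosed i.p. and given maximal electroshock at 50 mA. Read-out is protection, reported as number protected / number tested at 0.25, 0.5, 1 and 4 h after dosing.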

Mus musculus [2] = test: Anticonvulsant activity in CF-1 mouse model of maximal electroshock-induced seizure assessed as suppression of tonic hind limb extension at 30 mg/kg, ip measured at 4 hrs post dose; type: functional, organism-based; outline: as §1
Mus musculus [3] = test: Anticonvulsant activity in CF-1 mouse model of maximal electroshock-induced seizure assessed as suppression of tonic hind limb extension at 100 mg/kg, ip measured at 4 hrs post dose; type: functional, organism-based; outline: as §1
Mus musculus [4] = test: Anticonvulsant activity in CF-1 mouse model of subcutaneous pentylenetetrazole-induced seizure assessed as reduction in convulsions at 300 mg/kg, ip measured at 0.5 hrs post dose; type: functional, organism-based
Outline: (§2)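 Mice dosed i.p., then given pentylenetetrazole 85 mg/kg in 0.9% NaCl s.c. into the posterior midline of the neck. Seizures watched for at least 30 min. Scored as protected / tested at 0.5 and 4 h.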

Mus musculus [5] = test: Anticonvulsant activity in CF-1 mouse model of subcutaneous pentylenetetrazole-induced seizure assessed as reduction in convulsions at 30 mg/kg, ip measured at 4 hrs post dose; type: functional, organism-based; outline: as §2
Mus musculus [6] = test: Anticonvulsant activity in CF-1 mouse model of subcutaneous pentylenetetrazole-induced seizure assessed as reduction in convulsions at 100 mg/kg, ip measured at 4 hrs post dose; type: functional, organism-based; outline: as §2
[7] = Neurotoxicity in CF-1 mouse at 100 mg/kg, ip measured after 1 hr by rotarod test; type: toxicity, organism-based; settings: in vivo
Outline: (§3)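 Mice dosed i.p. were placed on a 1 in. knurled rod turning at 6 rpm. Toxicity was scored as failure to keep balance for at least 1 min, i.e. falling off three or more times. Results are reported as animals showing toxicity / animals tested at each time point.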

[8] = Neurotoxicity in CF-1 mouse at 30 mg/kg, ip measured after 4 hrs by rotarod test; type: toxicity, organism-based; settings: in vivo; outline: as §3
Rattus norvegicus [9] = test: Anticonvulsant activity in Sprague-Dawley rat model of maximal electroshock-induced seizure assessed as suppression of tonic hind limb extension at 30 mg/kg, po measured at 0.5 hrs post dose; type: functional, organism-based
Outline: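 Rats given 30 mg/kg p.o. and tested by maximal electroshock at 150 mA. Scored as number protected / number tested (4 per group) at 0.25, 0.5, 1, 2 and 4 h after dosing.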

[10] = Neurotoxicity in Sprague-Dawley rat at 30 mg/kg, po measured after 0.5 hrs by rotarod test; type: toxicity, organism-based; settings: in vivo
Outline: (§4)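 Rat neurotoxicity after i.p. or p.o. dosing was scored as animals impaired / animals tested at each time point. For p.o. dosing, TD50 was obtained by probit analysis.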

[11] = Neurotoxicity in Sprague-Dawley rat at 30 mg/kg, po measured after 1 hr by rotarod test; type: toxicity, organism-based; settings: in vivo; outline: as §4
[12] = Neurotoxicity in Sprague-Dawley rat at 100 mg/kg, ip measured after 0.5 hrs by rotarod test; type: toxicity, organism-based; settings: in vivo; outline: as §4
[13] = Neurotoxicity in Sprague-Dawley rat at 100 mg/kg, ip measured after 1 hr by rotarod test; type: toxicity, organism-based; settings: in vivo; outline: as §4
[14] = Retention time of the compound in rat liver microsomes by LC-MS/MS analysis; type: ADME, Microsome
[15] = Mutagenicity in Salmonella typhimurium TA100 assessed as mutagenicity index at 50 to 500 ug/plate preincubated for 30 mins followed by top agar addition and measured after 48 hrs in presence of liver S9 fraction by Ames test; type: toxicity, subcellular; settings: salmonella enterica subsp. enterica serovar typhimurium, s9, 48 h
Outline: (§5)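 Ames plate incorporation in S. typhimurium TA100 or TA1535, with or without S9. Overnight culture, compound in DMSO (50–500 µg per plate) and buffer or S9 mix preincubated 30 min at 37 °C, then top agar on glucose minimal agar. Incubated 48 h at 37 °C, revertants counted in triplicate. Vehicle negative control; NaN3 (−S9) and 2AA (+S9) positive controls. MI = revertants with compound / negative-control revertants; MI ≥ 2 with dose-response counts as positive.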

[16] = Mutagenicity in Salmonella typhimurium TA100 assessed as mutagenicity index at 50 to 500 ug/plate preincubated for 30 mins followed by top agar addition and measured after 48 hrs in absence of liver S9 fraction by Ames test; type: toxicity; settings: salmonella enterica subsp. enterica serovar typhimurium, s9, 48 h; outline: as §5
Salmonella typhimurium = test: Antimutagenic activity against Salmonella typhimurium TA1535 assessed as inhibition of NaN3-induced mutation at 250 ug/plate preincubated for 30 mins followed by top agar addition and measured after 48 hrs in presence of liver S9 fraction by Ames test relative to control; type: organism-based; settings: salmonella enterica subsp. enterica serovar typhimurium, s9, 48 h
[17] = Neurotoxicity in Sprague-Dawley rat at 30 mg/kg, ip measured after 2 hrs by rotarod test; type: toxicity, organism-based; settings: in vivo; outline: as §4
Mus musculus [18] = test: Anticonvulsant activity in ip dosed CF-1 mouse model of maximal electroshock-induced seizure assessed as suppression of tonic hind limb extension; type: functional; settings: CF-1, ip
Mus musculus [19] = test: Anticonvulsant activity in CF-1 mouse model of maximal electroshock-induced seizure assessed as suppression of tonic hind limb extension at 110 mg/kg, ip measured at 1 hr post dose; type: functional, organism-based; outline: as §1
[20] = Neurotoxicity in ip dosed CF-1 mouse by rotarod test; type: toxicity, organism-based; settings: in vivo; outline: as §3
[21] = Protection index, ratio of TD50 for neurotoxicity in ip dosed CF-1 mouse to ED50 for anticonvulsant activity in CF-1 mouse model of maximal electroshock-induced seizure; type: toxicity, organism-based; settings: in vivo, read-out: Ratio TD50/ED50
Mus musculus [22] = test: Anticonvulsant activity in CF-1 mouse assessed as protection against 44 mA current-induced seizure at 120 mg/kg, ip after 15 mins by 6 Hz psychomotor test; type: functional, organism-based
Outline: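 Mice dosed i.p. (30, 100, 300 mg/kg; one line at 120 mg/kg read at 15 min). Corneal stimulation at 6 Hz, 44 mA for 3 s from a constant-current device induces a psychomotor seizure with stunned posture, forelimb automatisms, clonus, vibrissae twitching and Straub tail. Scored as number of animals protected / number tested (4 per group) at 0.5 and 2 h.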

Rattus norvegicus [23] = test: Anticonvulsant activity in po dosed Sprague-Dawley rat model of maximal electroshock-induced seizure assessed as suppression of tonic hind limb extension; type: functional
Outline: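 Rats dosed p.o. and tested by MES at 150 mA. ED50 derived by probit analysis from quantitative dose groups, run at the time of peak effect (hours).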

[24] = Neurotoxicity in Sprague-Dawley rat at 300 mg/kg, ip measured after 4 hrs by rotarod test; type: toxicity, organism-based; settings: in vivo; outline: as §4
[25] = Neurotoxicity in Sprague-Dawley rat assessed as abnormal behavior at 100 mg/kg, ip administered as single dose measured after 0.25 hrs by rotarod test; type: toxicity, organism-based; settings: in vivo; outline: as §4
Astrocyte = test: Cytotoxicity against mouse astrocytes assessed as effect on cell proliferation at 10 to 200 uM after 72 hrs by crystal violet staining based spectrophotometric method
Outline: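 Proliferation in mouse astrocyte line: 1×10^4 cells per well, exposed 24 h after seeding to 10–200 µM for 72 h. Fixed in 3.7% formaldehyde, stained 10 min with 0.01% crystal violet, dye eluted with methanolic citric acid/sodium citrate, OD at 540 nm.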

Compound	Activity (Mus musculus [1])	Activity (Mus musculus [2])	Activity (Mus musculus [3])	Activity (Mus musculus [4])	Activity (Mus musculus [5])	Activity (Mus musculus [6])	Activity [7]	Activity [8]	Activity (Rattus norvegicus [9])	Activity [10]	Activity [11]	Activity [12]	Activity [13]	Retention_time [14]	Activity index [15]	Activity index [16]	inhibition (INH) (Salmonella typhimurium)	further results
CCC(O)CNC(=O)COc1c(C)cccc1C (centres undefined)	inactive	inactive	inactive	inactive	inactive	inactive	Non-Toxic	Non-Toxic	Active	Non-Toxic	Non-Toxic	Toxic	Non-Toxic	5.15 min	0.7 to 1.7	0.7 to 1.7	56%	
Cc1cccc(C)c1OCC(=O)N[C@H](C)CO	inactive	inactive	inactive	inactive	inactive	inactive	Non-Toxic	Non-Toxic	Active	Non-Toxic	Non-Toxic	Non-Toxic	Non-Toxic	4.73 min	0.7 to 1.7	0.7 to 1.7	47%	Activity [17]: Non-Toxic; ED50 (Mus musculus [18]): 97.9 mg/kg; Activity (Mus musculus [19]): inactive; TD50 [20]: 140 mg/kg; selectivity ratio [21]: 1.43; Activity (Mus musculus [22]): Active; ED50 (Rattus norvegicus [23]): 12 mg/kg; Activity [24]: Toxic; Activity [25]: Toxic; Activity (Astrocyte): Non-Toxic
